Six compounds from ChEMBL document CHEMBL1154061, “Synthesis and in vitro antibacterial activity of 7-(4-alkoxyimino-3-amino-3-methylpiperidin-1-yl)fluoroquinolone derivatives” (Eur J Med Chem, 2009) can be followed below.

By MIC is commonly meant the lowest concentration that inhibits growth of the organism. Broadly, the CC50 is the concentration giving 50% cytotoxicity.

In data set [1] the test system is Shigella sonnei. Kind of data set: Antibacterial activity against Shigella sonnei 51592 after 18 to 24 hrs by twofold serial dilution method. It counts as functional. An outline of the steps: (§1)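 Agar media, standard twofold serial dilution (NCCLS M100-S11 basis). Plates incubated at 35 °C for 18–24 h. MIC taken as the lowest compound concentration giving complete inhibition of visible bacterial growth.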

For data set [2], the system named is Staphylococcus aureus. Kind of data set: Antibacterial activity against methicillin-resistant Staphylococcus aureus 05-3 after 18 to 24 hrs by twofold serial dilution method. Format: functional. Summed up:
(§2)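 Agar twofold serial dilution MIC. Plates incubated at 35 °C for 18–24 h. MIC taken as the lowest compound concentration giving complete inhibition of visible bacterial growth.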

Data set [3] concerns Streptococcus pyogenes. Description: Antibacterial activity against Streptococcus pyogenes 9619 after 18 to 24 hrs by twofold serial dilution method. Format: functional. Summed up: as §1
Data set [4] concerns Staphylococcus epidermidis. Description: Antibacterial activity against Staphylococcus epidermidis ATCC 12228 after 18 to 24 hrs by twofold serial dilution method. Format: functional. Summed up:
as §1

Data set [5] deals with Enterobacter cloacae. Description: Antibacterial activity against Enterobacter cloacae 45301 after 18 to 24 hrs by twofold serial dilution method. Format: functional. Summed up:
as §1

The nature of data set [6]: Cytotoxicity against african green monkey Vero cells assessed as cell viability after 72 hrs by MTT assay. It counts as cell-based. The settings on record: chlorocebus sabaeus. Background: Formazan colour is commonly taken as a measure of viable cells.
Data set [7] concerns Staphylococcus epidermidis. Kind of data set: Antibacterial activity against methicillin-resistant Staphylococcus epidermidis 05-1 after 18 to 24 hrs by twofold serial dilution method. Format: functional. Summed up: as §2
The subject of data set [8] is Staphylococcus aureus. Kind of data set: Antibacterial activity against Staphylococcus aureus ATCC 29213 after 18 to 24 hrs by twofold serial dilution method. Format: functional. An outline of the steps:
as §1

The test system of data set [9] is Enterococcus faecalis. Kind of data set: Antibacterial activity against Enterococcus faecalis ATCC 29212 after 18 to 24 hrs by twofold serial dilution method. It counts as functional. An outline of the steps: as §1
The subject of data set [10] is Pseudomonas aeruginosa. Kind of data set: Antibacterial activity against Pseudomonas aeruginosa 17 after 18 to 24 hrs by twofold serial dilution method. Format: functional. An outline of the steps: as §1
Data set [11] relates to Klebsiella pneumoniae. Kind of data set: Antibacterial activity against Klebsiella pneumoniae 7 after 18 to 24 hrs by twofold serial dilution method. It counts as functional. An outline of the steps: as §1
In data set [12] the test system is Streptococcus pneumoniae. Description: Antibacterial activity against Streptococcus pneumoniae 97100 after 18 to 24 hrs by twofold serial dilution method. Format: functional. An outline of the steps:
as §1

Data set [13] has as its system Escherichia coli. Description: Antibacterial activity against Escherichia coli 26 after 18 to 24 hrs by twofold serial dilution method. It counts as functional. Summed up: as §1

Converted amounts (≈) assume the structure as drawn. Bounds are passed on as bounds.

As for `C[C@H]1COc2c(N3CCN(C)CC3)c(F)cc3c(=O)c(C(=O)O)cn1c23.C[C@H]1COc2c(N3CCN(C)CC3)c(F)cc3c(=O)c(C(=O)O)cn1c23.O` [LEVOFLOXACIN], the MIC in data set [1] amounted to 1 µg/mL; in data set [2], 32 µg/mL; in data set [3], 4 µg/mL; in data set [4], 0.5 µg/mL; in [5], 0.125 µg/mL; in data set [7], 32 µg/mL. The minimal inhibitory concentration (MIC) in data set [8] worked out at 0.25 µg/mL; in data set [9], 1 µg/mL; in data set [10], 0.5 µg/mL. In [6], the CC50 at 72 h is above 1000 µM.
For the compound `CO/N=C1/CCN(c2nc3c(cc2F)c(=O)c(C(=O)O)cn3-c2ccc(F)cc2F)CC1(C)N` (centres undefined), the minimum inhibitory concentration (MIC) in [11] is 8 µg/mL (≈ 16.8 µM); in [1], 8 µg/mL (≈ 16.8 µM); in [2] it was above 128 µg/mL; in [3], above 128 µg/mL; in [12], 8 µg/mL (≈ 16.8 µM); in data set [4], 2 µg/mL (≈ 4.21 µM). Besides, the MIC in data set [5] was 16 µg/mL (≈ 33.7 µM); in [13], 8 µg/mL (≈ 16.8 µM); in data set [7], above 128 µg/mL; in data set [8], 1 µg/mL (≈ 2.1 µM); in [9], 8 µg/mL (≈ 16.8 µM); in data set [10], 32 µg/mL (≈ 67.3 µM). Moreover, in data set [6], the CC50 at 72 h turned out to be 259 µM.
Take `CO/N=C1\CN(c2nc3c(cc2F)c(=O)c(C(=O)O)cn3C2CC2)CC1CN` (centres undefined) [GEMIFLOXACIN]: the MIC is 0.5 µg/mL (≈ 1.28 µM) in [11]; 0.06 µg/mL (≈ 0.154 µM) in data set [1]; 4 µg/mL (≈ 10.3 µM) in data set [2]; 2 µg/mL (≈ 5.14 µM) in data set [3]; 2 µg/mL (≈ 5.14 µM) in data set [12]; below 0.03 µg/mL in data set [4]. Moreover, the MIC was 0.06 µg/mL (≈ 0.154 µM) in data set [5]; 0.06 µg/mL (≈ 0.154 µM) in data set [13]; 2 µg/mL (≈ 5.14 µM) in data set [7]; below 0.03 µg/mL in data set [8]; 0.06 µg/mL (≈ 0.154 µM) in data set [9]; 0.125 µg/mL (≈ 0.321 µM) in [10].
In the case of `CO/N=C1/CCN(c2c(F)cc3c(=O)c(C(=O)O)cn(CCF)c3c2F)CC1(C)N` (centres undefined), the MIC in data set [11] is 4 µg/mL (≈ 9.38 µM); in data set [1], 8 µg/mL (≈ 18.8 µM); in data set [2] it was above 128 µg/mL; in [3] it was 16 µg/mL (≈ 37.5 µM); in data set [12] it was 16 µg/mL (≈ 37.5 µM); in [4], 1 µg/mL (≈ 2.35 µM). Besides, the MIC is 8 µg/mL (≈ 18.8 µM) in data set [5]; 4 µg/mL (≈ 9.38 µM) in data set [13]; above 128 µg/mL in data set [7]; 1 µg/mL (≈ 2.35 µM) in data set [8]; 8 µg/mL (≈ 18.8 µM) in [9]; 32 µg/mL (≈ 75 µM) in data set [10]. In data set [6], the CC50 at 72 h is 626 µM.
Take `CCO/N=C1/CCN(c2nc3c(cc2F)c(=O)c(C(=O)O)cn3-c2ccc(F)cc2F)CC1(C)N` (centres undefined): the MIC in data set [11] turned out to be 8 µg/mL (≈ 16.3 µM); in data set [1], 16 µg/mL (≈ 32.7 µM); in [2], 128 µg/mL (≈ 262 µM); in data set [3] it was 128 µg/mL (≈ 262 µM); in data set [12], 16 µg/mL (≈ 32.7 µM); in data set [4], 1 µg/mL (≈ 2.04 µM). Also, the MIC in data set [5] is 16 µg/mL (≈ 32.7 µM); in data set [13] it was 8 µg/mL (≈ 16.3 µM); in data set [7] it was above 128 µg/mL; in [8], 1 µg/mL (≈ 2.04 µM); in data set [9], 4 µg/mL (≈ 8.17 µM); in [10] it was 64 µg/mL (≈ 131 µM). Further, in data set [6], the CC50 at 72 h stood at 31.4 µM.
On to `CCO/N=C1/CCN(c2c(F)cc3c(=O)c(C(=O)O)cn(CCF)c3c2F)CC1(C)N` (centres undefined), for which the minimum inhibitory concentration (MIC) in data set [11] was 4 µg/mL (≈ 9.08 µM); in [1] it was 16 µg/mL (≈ 36.3 µM); in data set [2] it was above 128 µg/mL; in data set [3], 32 µg/mL (≈ 72.7 µM); in data set [12], 16 µg/mL (≈ 36.3 µM); in [4] it was 2 µg/mL (≈ 4.54 µM). The MIC in data set [5] is 16 µg/mL (≈ 36.3 µM); in data set [13] it was 8 µg/mL (≈ 18.2 µM); in data set [7], above 128 µg/mL; in data set [8], 2 µg/mL (≈ 4.54 µM); in [9], 16 µg/mL (≈ 36.3 µM); in data set [10] it was 128 µg/mL (≈ 291 µM). The CC50 at 72 h in [6] is 243 µM.
